# Screening results as filed in PubChem.
# RGS7-Gao – modulates binding of RGS7 to human Galphao | binding response (% of control), % at 10 µM | hit rate 0.35% among 220,000 | AID 1439 | P09471 | Multiplexed bead flow cytometry; actives lie on both sides; in the data active = binding response below about 49% or above about 150%; inconclusive = no clear call, values can overlap the other calls; inactive = in between;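 also: fluorescent Galphao held in activated GDP-AlF4 state binding bead-coupled RGS7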
# RGS8-Gao reg – regulators of human RGS8-Galphao interaction; P09471; multiplexed bead flow cytometry, RGS8-Galphao binding; actives lie on both sides; response (percent of control binding), % at 10 µM; hit rate 0.34% among 220,000; in the data active = response below about 60% or above about 140%; inactive = in between;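 also: Galphao activated as the GDP aluminium fluoride complex binding bead-coupled RGS8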
# RGS4-Gao reg – human RGS4-Galphao interaction regulation | hit rate 0.33% among 220,000 | binding response (% of control), % at 10 µM | Multiplexed bead flow cytometry, RGS4-Galphao binding; actives lie on both sides | P09471; in the data active = binding response below about 49% or above about 150%; inactive = in between;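 also: fluorescent Galphao activated with aluminum fluoride binding bead-coupled RGS4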
# RGS16-Gao HTS – regulators of human RGS16-Galphao interaction | O15492+P09471 | bead-based flow cytometry RGS16-Galphao binding, fluorescence; actives lie on both sides | binding response (% of control), % at 10 µM | hit rate 0.38% among 220,000 | AID 1441;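 also: Galphao activated by GDP with aluminum fluoride before binding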
# ABCB1 inh – human ABCB1 inhibition, ABCG2 as counter-screen. P08183. CCRF-Adr cells, JC-1 efflux, flow cytometry. inhibition, % at 6.6 µM. hit rate 0.067% among 190,000. AID 1326; in the data active = inhibition above about 40%;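 also: 0% = vehicle and 100% = reference inhibitor; higher value means more JC-1 retained so stronger ABCB1 efflux block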
# ABCG2 block – blocks JC-1 efflux by human ABCG2 transporter; AID 1325; Q9UNQ0; IgMXP3 cells, flow cytometry; hit rate 0.1% among 190,000; inhibition, % at 6.6 µM;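 active = inhibition above 80%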;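 also: 0% = DMSO and 100% = nicardipine control wells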
# Target sequence (Q9UNQ0 whole entry, looked up): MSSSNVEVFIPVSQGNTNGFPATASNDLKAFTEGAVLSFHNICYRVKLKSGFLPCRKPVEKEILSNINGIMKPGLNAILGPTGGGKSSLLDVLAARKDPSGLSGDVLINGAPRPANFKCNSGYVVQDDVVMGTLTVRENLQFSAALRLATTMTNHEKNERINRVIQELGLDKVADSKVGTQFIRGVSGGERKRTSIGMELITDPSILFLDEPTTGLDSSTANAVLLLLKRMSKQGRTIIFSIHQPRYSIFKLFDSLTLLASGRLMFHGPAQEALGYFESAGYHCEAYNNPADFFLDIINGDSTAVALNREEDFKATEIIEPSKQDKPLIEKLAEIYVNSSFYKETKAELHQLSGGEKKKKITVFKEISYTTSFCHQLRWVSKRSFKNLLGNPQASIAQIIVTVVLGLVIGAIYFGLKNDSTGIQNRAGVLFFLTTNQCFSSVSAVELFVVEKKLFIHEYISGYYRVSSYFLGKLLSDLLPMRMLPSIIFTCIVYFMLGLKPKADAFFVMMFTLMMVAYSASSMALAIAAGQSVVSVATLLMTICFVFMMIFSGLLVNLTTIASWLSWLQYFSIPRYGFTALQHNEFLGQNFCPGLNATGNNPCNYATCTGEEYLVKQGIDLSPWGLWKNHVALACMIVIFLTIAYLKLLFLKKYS
#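 Test system: IgMXP3 (ABCG2) plus far-red-tagged CCRF-Adr (ABCB1) cells / Amount: 3 million cells/mL in well / Reagent: JC-1 transporter substrate / Timing: 10 min compound exposure, 25 °C / Signal: flow cytometry, 530 nm JC-1 signal / Read-out: percent efflux inhibition, scaled nicardipine 100% to DMSO 0% / Benchmarks: nicardipine as high control, DMSO as low control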
# RGS-Gao – regulators of human RGS4-Galphao interaction | shares compounds with RGS16-Gao HTS | multiplexed bead flow cytometry, RGS–Galpha-o binding | RGS4–Galpha-o binding response, % at 10 µM | hit rate 99% among 1,600 | AID 1504;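 also: fluorescently labeled Galpha-o bound to GDP with aluminium fluoride binding biotinylated RGS beads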
# Avidin counter – biotin-avidin bead binding disruption counter-screen; shares compounds with RGS16-Gao HTS; streptavidin beads, fluorescein-biotin binding, flow cytometry; inhibition, % at 10 µM; 1,700 tested, under 10 active; AID 1783;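 active = inhibition above 50%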;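 also: median green fluorescence of gated singlet beads compared with DMSO control wells; 0% = DMSO wells and 100% = complete loss of bead fluorescence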
# RGS8-Gao single – confirmation of regulators of human RGS8-Galphao interaction | shares compounds with RGS16-Gao HTS | bead-based flow cytometry RGS8-Galphao binding, fluorescence; actives lie on both sides | binding response (% of control), % at 10 µM | hit rate 3% among 1,700; in the data active = binding response below about 72% or above about 130%; inactive = in between;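 also: Galphao activated as GDP AlF4 complex before binding bead RGS8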
# RGS7-Gao confirm – confirmation of regulators of human RGS7-Galphao interaction; hit rate 7.8% among 1,700; bead-based flow cytometry RGS7-Galphao binding; actives lie on both sides; response (percent of control binding), % at 10 µM; shares compounds with RGS16-Gao HTS; in the data active = response below about 75% or above about 130%; inactive = in between;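 also: fluorescent Galphao activated with GDP and aluminum fluoride binding bead-coupled RGS7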
# RGS16-Gao conf – confirmation of regulators of human RGS16-Galphao interaction. shares compounds with RGS16-Gao HTS. bead-based flow cytometry, RGS16-Galphao binding; actives lie on both sides. response (% of control binding), % at 10 µM. hit rate 4% among 1,700; in the data active = response below about 74% or above about 130%; inactive = in between;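 also: Galphao activated as the GDP aluminium fluoride complex binding bead-coupled RGS16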
# RGS4-Gao confirm – confirmation of regulators of human RGS4-Galphao interaction | shares compounds with RGS16-Gao HTS | RGS4-Galphao binding, multiplexed bead flow cytometry; actives lie on both sides | binding response (% of control), % at 10 µM | hit rate 4% among 1,700; in the data active = binding response below about 74% or above about 130%; inactive = in between
# RGS19-Gao single – confirmation of regulators of human RGS19-Galphao interaction. shares compounds with RGS16-Gao HTS. bead-based flow cytometry RGS19-Galphao binding; actives lie on both sides. response (percent of control binding), % at 10 µM. hit rate 5% among 1,700. AID 1841; in the data active = response below about 50% or above about 160%; inactive = in between;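 also: 100% = no compound control and 0% = blank background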
# * hit, by the source's call; i = inactive; u = inconclusive; x = no result given; + = active, no number; [ ] = remark or other dose. Compounds with a hit are over-represented: about 0.83% of the library has one in this group of screens. Unless noted, no rule for the calls is given here.
SMILES,RGS7-Gao,RGS8-Gao reg,RGS4-Gao reg,RGS16-Gao HTS,ABCB1 inh,ABCG2 block,RGS-Gao,Avidin counter,RGS8-Gao single,RGS7-Gao confirm,RGS16-Gao conf,RGS4-Gao confirm,RGS19-Gao single
Cc1nc2sc(C(c3ccccc3)N3CCN(C(=O)c4ccco4)CC3)c(O)n2n1 (stereo not given),103,102,101,102,1,2,x,x,x,x,x,x,x
OC(COc1ccc(-c2ccccc2)cc1)CN1CCOCC1 (stereo not given),104,101,104,102,-1,-3,x,x,x,x,x,x,x
Oc1ccc(-c2n[nH]c(=S)n2-c2ccc3c(c2)OCCO3)c(O)c1,93,72,99,15*,0,-7,99*,0,90,107,94,99,79
COCC(=O)N(Cc1cc2ccc(C)cc2[nH]c1=O)c1ccc(OC)cc1,87,78,86,-28*,1,3,86*,0,104,100,102,99,103
Cc1cccc(NC(=O)CCn2ccnc2C)c1,16*,14*,22*,13*,1,10,x,-1,102,94,102,98,96
COC(=O)c1ccc(Oc2ccc3nnc(C)n3n2)cc1,116,142*[activator],122,389,1,8,122*,-1,100,94,97,99,95
O=C(Nc1ccc(Cl)c(-c2nc3ccccc3[nH]2)c1)c1ccc2c(c1)OCO2,103,136,107,215*[activator],0,-8,107*,0,106,106,108,104,100
Cc1ccc(NC(=O)/C=N/OCC(=O)NCc2ccccc2Cl)cc1,u,100,101,99,x,x,x,x,x,x,x,x,x
CCOC(=O)c1sc(NC(=O)Nc2ccc(F)cc2)nc1C,91,73,91,25*,0,-3,91*,1,99,105,102,105,103
Cc1cc2cc3c(cc2nc1SCC(=O)Nc1nc(C)c(C)s1)OCO3,121,108,164*[activator],213,3,4,x,i,101,110,105,103,134
Cc1ccc(Sc2c(O)c3ccccc3n(C)c2=O)cc1,91,68,99,14*,0,3,99*,0,103,107,105,109,96
Cc1cccc(C(=O)NNc2ncnc3c2cnn3C)c1,102,100,98,100,1,3,x,x,x,x,x,x,x
CCOC(=O)c1[nH]c(CO)c(C(=O)OCC)c1C,u,99,91,94,x,x,x,x,x,x,x,x,x
O=C(Cc1ccccc1[N+](=O)[O-])NCc1ccc(Cl)cc1Cl,103,98,102,91,1,18,x,x,x,x,x,x,x
Cc1ccsc1-c1nc(C(N)=O)c2[nH]c(=O)n(-c3ccc(Cl)cc3)c2n1,101,108,108,113,-1,0,x,x,x,x,x,x,x
